In ChEMBL document CHEMBL3046618, “Syntheses and biological activities of pyranyl-substituted cinnamates” (Biosci Biotechnol Biochem, 2001):

Assays:
[1] = system: Rhizoctonia solani; test: Antifungal activity against Rhizoctonia solani assessed as fungal growth inhibition at 100 ppm relative to untreated control; type: functional; settings: read-out: GI
Summary of the method: (§1)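 Fungus precultured on potato dextrose agar (1.5% agar) for four days at 27°C before testing. Compounds tested at 100 ppm in triplicate. Growth inhibition (%) relative to untreated control.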

[2] = system: [Sclerotium] delphinii; test: Antifungal activity against Sclerotium delphinii assessed as fungal growth inhibition at 100 ppm relative to untreated control; type: functional; settings: Agroathelia delphinii; read-out: GI; summary of the method: as §1
[3] = system: Brassica rapa; test: Toxicity against Brassica rapa assessed as plant growth inhibition at 100 ppm relative to untreated control; type: organism-based; settings: in vivo
Summary of the method: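 Seedlings held three days at 27°C in darkness, then radicle and hypocotyl lengths measured. Growth inhibition (%) calculated for each organ against control. Each experiment run three times.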

Structure (SMILES)	inhibition of growth at 100 ppm [1]	inhibition of growth at 100 ppm [2]	growth inhibition (GI) [3]
Cc1ccccc1/C=C/C(=O)Oc1cc(CCc2ccccc2)oc(=O)c1	50%	40%	> 60%
Cc1cccc(/C=C/C(=O)Oc2cc(C)oc(=O)c2)c1	70%	40%	40%
O=C(/C=C/c1ccccc1Cl)Oc1cc(CCc2ccccc2)oc(=O)c1	40%	> 30%	30%
Cc1cc(OC(=O)/C=C/c2ccccc2F)cc(=O)o1	60%	> 40%	30%
Cc1ccc(/C=C/C(=O)Oc2cc(C)oc(=O)c2)cc1	70%	10%	30%
O=C(/C=C/c1ccccc1)Oc1cc(CCc2ccccc2)oc(=O)c1	20%	30%	30%
Cc1cc(OC(=O)/C=C/c2ccccc2)cc(=O)o1	> 60%	20%	30%
O=C(/C=C/c1cccc(Cl)c1)Oc1cc(CCc2ccccc2)oc(=O)c1	40%	10%	50%
O=C(/C=C/c1ccc(Cl)cc1)Oc1cc(CCc2ccccc2)oc(=O)c1	10%	> 30%	20%
Cc1ccc(/C=C/C(=O)Oc2cc(CCc3ccccc3)oc(=O)c2)cc1	50%	≤ 10%	30%
O=C(/C=C/c1ccccc1F)Oc1cc(CCc2ccccc2)oc(=O)c1	10%	10%	40%
Cc1cc(OC(=O)/C=C/c2ccccc2Cl)cc(=O)o1	60%	20%	20%
Cc1cc(OC(=O)/C=C/c2ccc(C(C)C)cc2)cc(=O)o1	80%	≤ 50%	20%
Cc1cc(OC(=O)/C=C/c2cccc(F)c2)cc(=O)o1	> 60%	30%	> 50%
Cc1cc(OC(=O)/C=C/c2ccc(F)cc2)cc(=O)o1	70%	30%	> 50%
Cc1cccc(/C=C/C(=O)Oc2cc(CCc3ccccc3)oc(=O)c2)c1	50%	30%	40%
Cc1cc(OC(=O)/C=C/c2ccccc2C)cc(=O)o1	70%	20%	80%
Cc1cc(OC(=O)/C=C/c2ccc(Cl)cc2)cc(=O)o1	> 60%	30%	> 60%
CC(C)c1ccc(/C=C/C(=O)Oc2cc(CCc3ccccc3)oc(=O)c2)cc1	40%	> 30%	10%
Cc1cc(OC(=O)/C=C/c2cccc(Cl)c2)cc(=O)o1	60%	40%	<= 70%
Cc1cc(O)cc(=O)o1 [4-HYDROXY-6-METHYLPYRAN-2-ONE]	≤ 10%	20%	–
O=C(/C=C/c1ccc(F)cc1)Oc1cc(CCc2ccccc2)oc(=O)c1	10%	10%	40%
O=C(/C=C/c1cccc(F)c1)Oc1cc(CCc2ccccc2)oc(=O)c1	40%	> 30%	30%
COc1cc(CCc2ccccc2)oc(=O)c1 [DIHYDRO-5,6-DEHYDROKAWAIN]	50%	50%	0%
